Results on 2 molecules are retold here after paper PMC4575845 (Journal of biomolecular screening, 2015).

The structures appear in SMILES notation. ≈ marks a conversion by molar mass, not a printed value. Entries after “also recorded” stand apart in the source; their conditions may differ.

Series [1] relates to E. faecalis. The series can be described thus: Time-kill study. Conditions: 4x MIC, 0-24 h. Format: cell-based, Enterococcus faecalis. In short, it runs like this: (§1)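 Time-kill per CLSI M26-A, with compound at 4× MIC (broth microdilution MIC per CLSI M7-A7). Medium: Brain Heart Infusion or Trypticase Soy Broth, with or without 3% lysed horse blood. Viable counts by plating for CFU at 0, 2, 4, 6 and 24 h versus compound-free control cultures.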

Series [2] deals with Streptococcus pneumonia (ATCC 49619). The series can be described thus: Broth microdilution MIC. Conditions: Streptococcus pneumoniae, ATCC49619. It counts as cell-based.
Series [3] has as its target T1, P. aeruginosa GluRS (Pseudomonas aeruginosa, UniProt Q9XCL6).
T1 sequence (Q9XCL6 1-494): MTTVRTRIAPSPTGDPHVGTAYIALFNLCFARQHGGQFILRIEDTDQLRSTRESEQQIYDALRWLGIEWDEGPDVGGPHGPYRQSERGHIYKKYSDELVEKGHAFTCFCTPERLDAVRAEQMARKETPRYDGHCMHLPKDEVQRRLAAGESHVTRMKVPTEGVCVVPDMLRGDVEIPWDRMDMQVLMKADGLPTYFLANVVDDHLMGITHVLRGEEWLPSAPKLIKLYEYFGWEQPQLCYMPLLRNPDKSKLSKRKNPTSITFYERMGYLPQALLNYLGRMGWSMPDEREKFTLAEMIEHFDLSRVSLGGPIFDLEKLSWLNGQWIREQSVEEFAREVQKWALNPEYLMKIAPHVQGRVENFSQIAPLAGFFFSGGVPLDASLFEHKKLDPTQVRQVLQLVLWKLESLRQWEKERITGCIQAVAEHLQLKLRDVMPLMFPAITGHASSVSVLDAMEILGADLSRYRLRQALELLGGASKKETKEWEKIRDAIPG
The series can be described thus: SPA-based tRNA aminoacylation assay. Format: biochemical. Summed up:
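P. aeruginosa GluRS was expressed in E. coli Rosetta 2(DE3) from pET101 and Ni-NTA purified. Final mix: 50 mM Tris-HCl pH 7.5, 8 mM MgCl2, 1.25 mM ATP, 1 mM spermine, 1 mM DTT, 100 µM [3H]Glu, 0.1 µM enzyme. Compound (200–0.4 µM) preincubated 15 min ambient; E. coli tRNA (0.75 µM tRNAGlu) added; 1 h 37 °C; EDTA stop. Poly-L-lysine yttrium silicate SPA beads (citrate pH 2.0), 1 h RT, scintillation count.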

In series [4] the test system is Enterococcus faecalis (ATCC 29212). The series can be described thus: Broth microdilution MIC. Conditions: ATCC29212. Format: cell-based. (In general: Broth dilution looks for growth in wells or tubes with falling amounts of substance.)
Series [5] has as its system S. pneumoniae. The series is described as follows: Time-kill study. Format: cell-based, Streptococcus pneumoniae. Conditions: 4x MIC. In short, it runs like this:
as §1

The target in series [6] is T1, P. aeruginosa GluRS. The series is described as follows: Binding mode assay. Format: biochemical. Conditions: for mode of inhibition with respect to ATP: IC50 at ATP 25-1000 µM, Glu 100 µM; for mode of inhibition with respect to Glu: IC50 at Glu 25-300 µM, ATP held constant. Summed up: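 IC50 by the same SPA aminoacylation assay, with 0.05 µM P. aeruginosa GluRS and compound at 200–0.4 µM final, preincubated 15 min RT. Started with E. coli tRNA (0.75 µM tRNAGlu), 1 h at 37 °C, EDTA stop. DMSO-only positive controls. ATP series 25–1000 µM at 100 µM Glu. Glu series 25–300 µM at constant saturating ATP. Sigmoidal dose–response fit; mode inferred from IC50 change versus substrate level.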

In series [7] the test system is NIH/3T3 cells. The series is described as follows: MTT in vitro cytotoxicity test. Format: cell-based. Conditions: 25–800 µg/mL, 24 h.
In series [8] the test system is S. aureus. The series can be described thus: Time-kill study. Format: cell-based, Staphylococcus aureus. Conditions: 4x MIC.
Series [9] deals with Staphylococcus aureus (ATCC 29213). The series can be described thus: Broth microdilution MIC. Conditions: ATCC29213. Format: cell-based.

For the molecule `O=C(Nc1ccc(-c2cc(C(F)(F)F)nn2-c2ccccc2)cc1)Nc1ccc(F)cc1F` [BT_03F04, 1-(2,4-difluorophenyl)-3-{4-[1-phenyl-3-(trifluoromethyl)-1H-pyrazol-5-yl]phenyl}urea], in series [1], the bacteriostatic or bactericidal entry is “bacteriostatic” and the “decrease in colony-forming units (CFUs) compared to the control” value is recorded as 2–3 log10. Moreover, inhibition of growth in series [2] (MIC) required 8 µg/mL (≈ 17.5 µM). Also, inhibition in series [3] was half-maximal at 21.9 µM (IC50). Also, in series [4], the MIC (usually the least concentration at which growth counts as inhibited) was found to be 2 µg/mL (≈ 4.36 µM). Further, in series [5] (0-24 h), the bacteriostatic or bactericidal result was “bacteriostatic” and the “decrease in colony-forming units (CFUs) compared to the control” value is 2–3 log10. For the same molecule, in series [6], the “mode of inhibition with respect to ATP” value was “noncompetitive” and the “mode of inhibition with respect to Glu” value is reported as “noncompetitive”. The “cytotoxicity (MTT)” value in series [7] is recorded as “not observed to be toxic”.
Regarding `CC1(C)SC(=S)N(/N=C/C=C/c2ccc([N+](=O)[O-])o2)C1N(O)C(=O)Nc1cccc(Cl)c1` (centres unmarked) [BT_04B09, 3-(3-chlorophenyl)-1-(5,5-dimethyl-3-{(E)-[(2E)-3-(5-nitrofuran-2-yl)prop-2-en-1-ylidene]amino}-2-thioxo-1,3-thiazolidin-4-yl)-1-hydroxyurea], the MIC in [2] and in [9] was 32 µg/mL (≈ 64.5 µM) throughout. The bacteriostatic or bactericidal entry in series [8] (0-24 h) and in series [5] (0-24 h) was “bactericidal” throughout. In addition, the regrowth in time-kill entry in series [8] (at 24 h) is given as “some regrowth”. 24.9 µM corresponded to half-maximal inhibition in [3] (IC50). Besides, the “inhibition of growth in time-kill” value in [5] (all times tested) is recorded as “completely”. Further, the “mode of inhibition with respect to ATP” value in series [6] is reported as “noncompetitive; also recorded: remain constant”. Besides, the “mode of inhibition with respect to Glu” value in series [6] is recorded as “competitive”. Also, the “cytotoxicity (MTT)” value in series [7] was “not observed to be toxic”.
